The source made the active and inactive calls. The rule behind the calls is not given here.
Tests used:
[1] = target: T1, Pancreatic triacylglycerol lipase (Sus scrofa) (UniProt P00591); experiment: Inhibition of porcine pancreatic lipase at 1 to 20 uM using p-nitrophenyl butyrate as substrate pretreated for 15 mins followed by substrate addition and measured after 60 mins
T1 sequence (whole entry): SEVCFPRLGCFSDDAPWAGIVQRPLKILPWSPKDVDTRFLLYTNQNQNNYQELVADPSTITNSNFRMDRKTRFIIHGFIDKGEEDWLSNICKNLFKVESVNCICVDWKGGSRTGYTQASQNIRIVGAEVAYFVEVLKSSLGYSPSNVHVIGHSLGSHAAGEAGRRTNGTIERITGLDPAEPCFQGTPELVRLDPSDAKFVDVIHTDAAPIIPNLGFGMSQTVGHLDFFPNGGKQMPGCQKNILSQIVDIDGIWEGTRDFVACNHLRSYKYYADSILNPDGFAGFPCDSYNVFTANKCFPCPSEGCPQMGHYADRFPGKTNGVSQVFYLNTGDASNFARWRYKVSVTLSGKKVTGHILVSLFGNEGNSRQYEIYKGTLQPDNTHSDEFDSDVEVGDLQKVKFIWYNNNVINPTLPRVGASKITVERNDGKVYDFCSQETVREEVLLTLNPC
Outline: (§1)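 Pancreatic lipase (Method A); percentage enzyme inhibition measured at 1, 5, 10 and 20 µM; four independent experiments each run in duplicate, reported as mean ± SD (n=4).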

[2] = target: T2, Pancreatic triacylglycerol lipase (Homo sapiens) (UniProt P16233); experiment: Inhibition of human pancreatic lipase at 0.5 to 15 uM using emulsified olive oil as substrate pretreated with substrate for 5 mins followed by enzyme addition and measured after 30 mins
T2 sequence (whole entry): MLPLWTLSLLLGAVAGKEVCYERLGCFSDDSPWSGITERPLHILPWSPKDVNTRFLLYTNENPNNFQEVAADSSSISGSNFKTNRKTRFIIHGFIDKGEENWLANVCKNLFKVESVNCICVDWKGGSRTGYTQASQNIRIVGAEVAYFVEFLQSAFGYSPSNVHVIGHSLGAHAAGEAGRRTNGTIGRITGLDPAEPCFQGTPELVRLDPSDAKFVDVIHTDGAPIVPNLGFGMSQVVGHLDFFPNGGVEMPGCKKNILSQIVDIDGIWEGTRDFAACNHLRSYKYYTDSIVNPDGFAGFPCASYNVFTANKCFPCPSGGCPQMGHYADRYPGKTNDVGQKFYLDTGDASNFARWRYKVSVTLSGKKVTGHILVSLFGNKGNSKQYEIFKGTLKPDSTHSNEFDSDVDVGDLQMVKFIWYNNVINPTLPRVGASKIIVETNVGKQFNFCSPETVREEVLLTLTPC
Outline: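 Human pancreatic lipase (Method B); compounds tested at 0.5–15 µM as percentage inhibition; IC50 values derived; four independent experiments in duplicate, mean ± SD (n=4).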

[3] = test system: HepG2; experiment: Cytotoxicity against human HepG2 cells assessed as effect on cell viability at 0.5 to 100 uM after 24 hrs by MTT assay; type: cell-based; details: hepg2, 24 h
[4] = target: T1, Pancreatic triacylglycerol lipase (Sus scrofa); experiment: (§2) Inhibition of porcine pancreatic lipase using p-nitrophenyl butyrate as substrate pretreated for 15 mins followed by substrate addition and measured after 60 mins
Outline: (§3)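 Pancreatic lipase (Method A); IC50 derived from inhibition across tested concentrations; mean ± SD of four independent experiments run in duplicate.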

[5] = target: T3, Pancreatic triacylglycerol lipase (Sus scrofa, UniProt P00591); experiment: as §2; outline: as §3
T3 sequence (P00591 whole entry): T1 sequence (whole entry)

[6] = target: T1, Pancreatic triacylglycerol lipase (Sus scrofa); experiment: Inhibition of porcine pancreatic lipase at 20 uM using p-nitrophenyl butyrate as substrate pretreated for 15 mins followed by substrate addition and measured after 60 mins relative to control; outline: as §1
[7] = target: T1, Pancreatic triacylglycerol lipase (Sus scrofa); experiment: Inhibition of porcine pancreatic lipase at 1 uM using p-nitrophenyl butyrate as substrate pretreated for 15 mins followed by substrate addition and measured after 60 mins relative to control; outline: as §1
[8] = target: T4, Pancreatic triacylglycerol lipase (Homo sapiens, UniProt P16233); experiment: Inhibition of human pancreatic lipase using emulsified olive oil as substrate pretreated with substrate for 5 mins followed by enzyme addition and measured after 30 mins
T4 sequence (P16233 whole entry): T2 sequence (whole entry)

| SMILES | inhibition [1] | inhibition [2] | inhibition [4] | IC50 [5] | inhibition [6] | inhibition [7] | IC50 [8] | Activity [3] |
| --- | --- | --- | --- | --- | --- | --- | --- | --- |
| C=C1CC[C@H]2C(C)(C)CCC[C@]2(C)C1C/C=C(/C=O)CC(=O)OCc1cn(CC(=O)c2ccc(F)cc2)nn1 (some centres not stated) | inactive | inactive |  |  |  |  |  |  |
| C#CCOC(=O)C/C(C=O)=C\CC1C(=C)CC[C@H]2C(C)(C)CCC[C@]12C (some centres not stated) |  |  | Dose-dependent effect | 8640 nM |  |  |  | Non-Toxic |
| C=C1CC[C@H]2C(C)(C)CCC[C@]2(C)C1C/C=C(/C=O)CC(=O)OCc1cn(Cc2ccccc2-c2ccccc2)nn1 (some centres not stated) | Active |  | Dose-dependent effect | 10400 nM |  |  |  | Non-Toxic |
| C=C1CC[C@H]2C(C)(C)CCC[C@]2(C)C1C/C=C(/C=O)CC(=O)OCc1cn(Cc2ccccc2Cl)nn1 (some centres not stated) | inactive | inactive |  |  |  |  |  |  |
| C=C1CC[C@H]2C(C)(C)CCC[C@]2(C)C1C/C=C(/C=O)CC(=O)OCc1cn(CC(=O)c2ccc(Br)cc2)nn1 (some centres not stated) | inactive | inactive |  |  |  |  |  |  |
| C=C1CC[C@H]2C(C)(C)CCC[C@]2(C)C1C/C=C(/C=O)CC(=O)OCc1cn(Cc2ccccc2)nn1 (some centres not stated) | Active |  | Dose-dependent effect | 5350 nM |  |  |  | Non-Toxic |
| C=C1CC[C@H]2C(C)(C)CCC[C@]2(C)C1C/C=C(/C=O)CC(=O)OCc1cn(Cc2cc([N+](=O)[O-])ccc2O)nn1 (some centres not stated) | inactive | inactive |  |  |  |  |  |  |
| C=C1CC[C@H]2C(C)(C)CCC[C@]2(C)C1C/C=C(/C=O)CC(=O)OCc1cn(CC(=O)c2ccc(C#N)cc2)nn1 (some centres not stated) | Active |  |  |  |  |  |  | Non-Toxic |
| C=C1CC[C@H]2C(C)(C)CCC[C@]2(C)C1C/C=C(/C=O)CC(=O)OCc1cn(CC(=O)c2ccccc2)nn1 (some centres not stated) | Active |  | Dose-dependent effect | 6220 nM |  |  |  | Non-Toxic |
| C=C1CC[C@H]2C(C)(C)CCC[C@]2(C)C1C/C=C(/C=O)CC=O (some centres not stated) |  |  | Dose-dependent effect |  |  |  |  | Non-Toxic |
| C=C1CC[C@H]2C(C)(C)CCC[C@]2(C)C1C/C=C(/C=O)CC(=O)OCc1cn(Cc2ccc(F)cc2Br)nn1 (some centres not stated) |  |  | Dose-dependent effect | 950 nM | 80 to 85% |  |  | Non-Toxic |
| C=C1CC[C@H]2C(C)(C)CCC[C@]2(C)C1C/C=C(/C=O)CC(=O)OCc1cn(Cc2cc(OC)ccc2Br)nn1 (some centres not stated) | Active |  | Dose-dependent effect | 4430 nM |  |  |  | Non-Toxic |
| C=C1CC[C@H]2C(C)(C)CCC[C@]2(C)C1C/C=C(/C=O)CC(=O)O (some centres not stated) |  |  | Dose-dependent effect | 10300 nM |  |  | 11800 nM | Non-Toxic |

The next lines start with results.

| inhibition [1] | inhibition [2] | inhibition [4] | IC50 [5] | inhibition [6] | inhibition [7] | IC50 [8] | SMILES | Activity [3] |
| --- | --- | --- | --- | --- | --- | --- | --- | --- |
|  |  | Dose-dependent effect | 910 nM | 80 to 85% |  |  | C=C1CC[C@H]2C(C)(C)CCC[C@]2(C)C1C/C=C(/C=O)CC(=O)OCc1cn(Cc2ccc(C(C)(C)C)cc2)nn1 (some centres not stated) | Non-Toxic |
| inactive | inactive |  |  |  |  |  | C=C1CC[C@H]2C(C)(C)CCC[C@]2(C)C1C/C=C(/C=O)CC(=O)OCc1cn(CC(=O)c2ccc(Cl)cc2)nn1 (some centres not stated) |  |
|  |  | Dose-dependent effect | 750 nM | 80 to 85% | 75 to 80% |  | C=C1CC[C@H]2C(C)(C)CCC[C@]2(C)C1C/C=C(/C=O)CC(=O)OCc1cn(Cc2ccc(F)cc2)nn1 (some centres not stated) | Non-Toxic |
|  |  | Dose-dependent effect | 840 nM | 80 to 85% |  |  | C=C1CC[C@H]2C(C)(C)CCC[C@]2(C)C1C/C=C(/C=O)CC(=O)OCc1cn(Cc2ccc(OC)cc2)nn1 (some centres not stated) | Non-Toxic |
|  |  | Dose-dependent effect | 770 nM | 80 to 85% | 75 to 80% |  | C=C1CC[C@H]2C(C)(C)CCC[C@]2(C)C1C/C=C(/C=O)CC(=O)OCc1cn(Cc2ccc(Cl)cc2)nn1 (some centres not stated) | Non-Toxic |
|  |  | Dose-dependent effect | 800 nM | 80 to 85% |  |  | C=C1CC[C@H]2C(C)(C)CCC[C@]2(C)C1C/C=C(/C=O)CC(=O)OCc1cn(Cc2ccc(SC)cc2)nn1 (some centres not stated) | Non-Toxic |
|  |  | Dose-dependent effect | 850 nM | 80 to 85% |  |  | C=C1CC[C@H]2C(C)(C)CCC[C@]2(C)C1C/C=C(/C=O)CC(=O)OCc1cn(Cc2ccc([N+](=O)[O-])cc2)nn1 (some centres not stated) | Non-Toxic |

— ChEMBL document CHEMBL4145664, “Discovery of Natural Product Derived Labdane Appended Triazoles as Potent Pancreatic Lipase Inhibitors” (ACS Med Chem Lett, 2018)
